The results in this text go back to ChEMBL document CHEMBL1914314, “Acidic triazoles as soluble guanylate cyclase stimulators” (Bioorg Med Chem Lett, 2011).

The nature of series [1]: Intrinsic clearance in human liver microsomes assessed per mg of protein. The class given is ADME, Microsome. A digest of the protocol: (§1)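 Intrinsic metabolic clearance in liver microsomes, expressed as µL/min/mg protein.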
On the technique in general: Liver microsomes are a subcellular fraction often used to study metabolism.

Series [2] is described as follows: Apparent permeability from apical to basolateral side in dog RRCK cells. The class given is ADME, cell-based, Canis lupus familiaris, MDCKII-LE. The following applies: MDCK. A digest of the protocol: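 Passive permeability measured in RRCK cells as Papp A→B, in units of 10^-6 cm/s.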
A further series addresses T1, CYP1A2 (Homo sapiens, UniProt P05177).
T1 sequence (P05177 whole entry): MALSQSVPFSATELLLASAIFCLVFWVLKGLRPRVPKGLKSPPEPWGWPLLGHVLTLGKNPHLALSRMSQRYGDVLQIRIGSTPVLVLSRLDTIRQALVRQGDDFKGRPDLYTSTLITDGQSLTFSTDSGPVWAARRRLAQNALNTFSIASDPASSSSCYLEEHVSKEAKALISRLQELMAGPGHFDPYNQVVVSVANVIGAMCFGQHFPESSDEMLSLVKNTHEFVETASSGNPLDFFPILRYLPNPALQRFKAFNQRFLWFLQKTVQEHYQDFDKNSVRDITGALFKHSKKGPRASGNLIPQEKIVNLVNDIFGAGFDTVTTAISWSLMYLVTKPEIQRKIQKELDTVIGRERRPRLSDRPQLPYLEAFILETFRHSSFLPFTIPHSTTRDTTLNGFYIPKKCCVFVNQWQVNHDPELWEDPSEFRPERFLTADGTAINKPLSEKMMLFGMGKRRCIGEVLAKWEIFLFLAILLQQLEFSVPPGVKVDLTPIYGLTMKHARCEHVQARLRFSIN
The experiment in a line: Inhibition of CYP1A2 at 3 uM. It counts as ADME.

Series [3] deals with T2, Soluble guanylate cyclase (Homo sapiens) (UniProt Q02153+O75343+P33402+Q02108). The experiment in a line: Activation of human soluble guanylate cyclase assessed as production of cGMP in presence of nitric oxide donor, SIN-1 by LC-MS enzyme assay. It counts as protein-complex assay.
The target of series [4] is T2, Soluble guanylate cyclase (Homo sapiens). Briefly: Activation of human soluble guanylate cyclase assessed as production of cGMP in presence of nitric oxide donor, SIN-1 by FP assay. The class given is protein-complex assay. An outline of the steps: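 Purified human sGC with the NO donor SIN-1 present. Enzyme converts GTP to cGMP, and the cGMP binds a cGMP-specific antibody included in the reactions. Read-out is fluorescence polarization.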

A short description of series [5]: Octanol-buffer partition coefficient, log D of the compound at pH 7.4. The class given is physicochemical. An outline of the steps: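 LogD measured by partition between octanol and pH 7.4 buffer.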
A short description of series [6]: Activation of soluble guanylate cyclase in Sprague-Dawley rat thoracic aorta rings assessed as […] in presence of nitric oxide donor, DETA-NO. It counts as tissue-based.
A short description of series [7]: Half life in rat at 2 mg/kg, iv. It counts as ADME, organism-based. Further details: dose 2 mg/kg, route intravenous. The conditions noted are these: in vivo. A digest of the protocol:
(§2)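 Rats dosed iv at 2 mg/kg. Clearance, volume of distribution at steady state and half-life derived after iv dosing.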

The nature of series [8]: Volume of distribution at steady state in rat at 2 mg/kg, iv. The class given is ADME, organism-based. Details: dose 2 mg/kg, route intravenous. The conditions noted are these: in vivo, read-out: Vdss. A digest of the protocol: as §2
A short description of series [9]: Oral bioavailability in rat at 2 mg/kg. It counts as ADME, organism-based. The conditions noted are these: in vivo. An outline of the steps: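 Rats dosed orally at 2 mg/kg. Bioavailability determined after oral dosing, with a 2 mg/kg iv arm for reference.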
Series [10] is described as follows: Clearance in rat at 2 mg/kg, iv. The class given is ADME, organism-based. Details: dose 2 mg/kg, route intravenous. The conditions noted are these: in vivo. A digest of the protocol:
as §2

The nature of series [11]: Apparent permeability of the compound by PAMPA assay. It counts as ADME. An outline of the steps:
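Passive permeability from a PAMPA screen, as Papp in units of 10^-6 cm/s.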
Background: PAMPA measures passive passage across an artificial lipid membrane.

Series [12] in a line: Activation of soluble guanylate cyclase in Sprague-Dawley rat thoracic aorta rings assessed as inhibition of noradrenaline-evoked vasoconstriction in presence of nitric oxide donor, DETA-NO.
A short description of series [13]: Intrinsic clearance in rat liver microsomes assessed per mg of protein. The class given is ADME, Microsome. A digest of the protocol: as §1
Series [14] addresses Voltage-gated inwardly rectifying potassium channel KCNH2 (Homo sapiens, UniProt Q12809). The experiment in a line: Inhibition of human ERG.

Sequence of Voltage-gated inwardly rectifying potassium channel KCNH2 (Q12809 whole entry): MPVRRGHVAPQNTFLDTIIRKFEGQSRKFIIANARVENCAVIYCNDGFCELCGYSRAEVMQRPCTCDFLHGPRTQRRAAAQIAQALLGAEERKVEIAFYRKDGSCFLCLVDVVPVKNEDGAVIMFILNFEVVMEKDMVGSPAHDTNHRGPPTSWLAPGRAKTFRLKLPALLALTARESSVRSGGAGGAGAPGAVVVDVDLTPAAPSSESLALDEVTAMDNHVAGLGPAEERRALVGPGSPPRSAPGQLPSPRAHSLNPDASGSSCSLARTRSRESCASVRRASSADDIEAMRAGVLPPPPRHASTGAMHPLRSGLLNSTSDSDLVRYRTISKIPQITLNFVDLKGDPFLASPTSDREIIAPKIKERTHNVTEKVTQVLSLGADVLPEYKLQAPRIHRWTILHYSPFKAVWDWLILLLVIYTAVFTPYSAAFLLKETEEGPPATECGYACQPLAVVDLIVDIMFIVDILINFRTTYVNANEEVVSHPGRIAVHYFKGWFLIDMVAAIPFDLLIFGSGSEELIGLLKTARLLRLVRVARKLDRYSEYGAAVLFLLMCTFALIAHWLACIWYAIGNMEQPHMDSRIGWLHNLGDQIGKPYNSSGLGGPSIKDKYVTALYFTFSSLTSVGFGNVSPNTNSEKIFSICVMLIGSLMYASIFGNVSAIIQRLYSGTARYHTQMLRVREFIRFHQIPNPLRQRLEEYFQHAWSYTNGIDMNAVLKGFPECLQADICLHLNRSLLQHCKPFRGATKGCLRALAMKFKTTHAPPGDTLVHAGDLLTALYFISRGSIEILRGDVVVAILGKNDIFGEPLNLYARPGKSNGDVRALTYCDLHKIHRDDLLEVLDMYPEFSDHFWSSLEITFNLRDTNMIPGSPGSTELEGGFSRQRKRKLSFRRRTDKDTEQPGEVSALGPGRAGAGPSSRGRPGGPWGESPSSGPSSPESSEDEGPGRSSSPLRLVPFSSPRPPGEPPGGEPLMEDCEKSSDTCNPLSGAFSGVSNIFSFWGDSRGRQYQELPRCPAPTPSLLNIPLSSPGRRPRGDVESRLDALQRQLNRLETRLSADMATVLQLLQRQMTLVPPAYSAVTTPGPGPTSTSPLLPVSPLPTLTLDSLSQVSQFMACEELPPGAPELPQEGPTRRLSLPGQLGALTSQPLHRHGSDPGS

In the case of `Fc1ccccc1Cc1nc(-c2nc(C(F)(F)F)n[nH]2)c2ccccn12`, in series [1], the microsomal CLint (as a rule, the rate of metabolic loss divided by the concentration) came to 20 µL/min/mg. Further, the Papp A→B – broadly, the apparent permeability from the apical to the basolateral side of a cell layer – in series [2] stood at 170 nm/s. For the same compound, testing at 3 µM against CYP1A2 gave an inhibition of 66%. For the same compound, the EC10 (commonly the concentration needed for an effect of 10%) in [3] came out at 0.658 µM. Also, the EC20 (as a rule, the concentration at which the effect reaches the 20% level) in [4] was 1.07 µM. Moreover, the logD (in general, the decadic logarithm of the distribution of all forms, ionised or not, between an organic phase and buffer at a given pH) in series [5] amounted to 3.9.
On to `Cc1ncc(Cc2nc(-c3nc(C(F)(F)F)n[nH]3)n3cccc(F)c23)cn1`, for which the microsomal CLint in series [1] is less than 8 µL/min/mg. Moreover, in series [2], the Papp A→B stood at 230 nm/s. Moreover, at 3 µM the inhibition at CYP1A2 was 15%. Further, the concentration for an effect of 20% (EC20) in series [4] stood at 0.073 µM. Further, the logD in series [5] is 2.
Regarding `Fc1ccccc1Cc1nc(-c2nc(C(F)F)n[nH]2)n2ccccc12`, the microsomal CLint in [1] came out at 62 µL/min/mg. Further, the Papp A→B in series [2] came to 2 nm/s. Further, at CYP1A2, the inhibition (usually the change of the read-out against control, counted positive when it falls) at 3 µM is 49%. Besides, the EC10 in [3] stood at 0.507 µM. The same compound came in with a logD in [5] of 3.8.
On the same counts, the results for `NC(=O)c1n[nH]c(-c2nc(Cc3ccccc3F)c3ccccn23)n1` are less than 8 µL/min/mg, 130 nm/s, 16%, 2.81 µM and 2.8.
As for `Fc1ccccc1Cc1nc(-c2nc(C(F)(F)F)n[nH]2)c2cccnn12`, in series [3], the EC10 came to 0.224 µM.
Consider `Fc1ccccc1Cc1nc(-c2ncn[nH]2)n2ccccc12`, for which the microsomal CLint in series [1] was determined as 175 µL/min/mg. The Papp A→B in [2] stood at 80 nm/s. 3 µM produced 39% inhibition against CYP1A2. For the same compound, the EC10 in series [3] amounted to 2.8 µM. The compound also registered a logD in series [5] of 3.3.
For the compound `Fc1ccccc1Cc1nc(-c2nc(Cc3ccccc3)n[nH]2)n2ccccc12`, the Papp A→B in [2] is 5 nm/s. The same compound showed an inhibition at 3 µM at CYP1A2 of 29%. In addition, the EC10 in series [3] is 0.84 µM. Further, in series [4], the EC20 amounted to 0.554 µM.
As for `Fc1ccccc1Cn1nc(-c2nc(C(F)(F)F)n[nH]2)c2cccnc21`, the microsomal CLint in [1] was less than 11 µL/min/mg. Besides, in series [6], the IC50 (commonly the midpoint of a concentration-inhibition curve) turned out to be 0.033 µM. In addition, the Papp A→B in series [2] is 200 nm/s. Moreover, the half-life (commonly how long it takes for the measured level to halve) in series [7] was 4.7 h. The inhibition at 3 µM against CYP1A2 is 20%. For the same compound, the Vd in series [8] was determined as 3.1 L/kg. For the same compound, the bioavailability (usually dose-corrected exposure relative to a reference, in per cent) in series [9] was determined as 66%. In series [10], the clearance (usually a measure of how efficiently the substance is removed, as volume per time) came out at 0.48 L/h/kg. The EC10 in series [3] was 0.06 µM. For the same compound, in series [4], the EC20 is 0.022 µM. In addition, the logD in [5] came out at 3.2.
Turning to `Fc1ccccc1Cc1nc(-c2nc(C(F)(F)F)n[nH]2)n2cccnc12`, in series [1], the microsomal CLint came to 17 µL/min/mg. Besides, the Papp A→B in [2] came to 280 nm/s. Testing at 3 µM against CYP1A2 gave an inhibition of 17%. The EC10 in [3] was 0.724 µM. For the same compound, in series [4], the EC20 came out at 0.221 µM. The compound further showed a logD in series [5] of 2.5.
Turning to `Cc1ncc(Cn2nc(-c3nc(C(F)(F)F)n[nH]3)c3cccnc32)cn1`, the microsomal CLint in series [1] is less than 7 µL/min/mg. The compound further showed an inhibition at 3 µM against CYP1A2 of less than 5%. Moreover, in series [4], the EC20 was found to be 0.058 µM. The Papp (as a rule, the rate of passage across a membrane or cell layer, normalised by area and donor concentration) in series [11] came to 270 nm/s.
For the compound `OCc1ccc(-c2nn(Cc3ccccc3)c3ccccc23)o1`, the microsomal CLint in [1] was 212 µL/min/mg. Also, in [2], the Papp A→B came to 60 nm/s. For the same compound, at 3 µM the inhibition against CYP1A2 was 69%. Further, the EC10 in series [3] is 3.36 µM. Besides, in series [5], the logD came out at 3.7.
For `Cc1ncc(Cc2nc(-c3nc(C(F)(F)F)n[nH]3)n3ccccc23)cn1`, in series [1], the microsomal CLint was less than 8 µL/min/mg. Besides, the Papp A→B in [2] was determined as 270 nm/s. On CYP1A2, this compound returned an inhibition at 3 µM of 5%. Further, in [3], the EC10 is 0.366 µM. The EC20 in [4] turned out to be 0.245 µM. This compound also registered a logD in series [5] of 2.1.
`Cc1n[nH]c(-c2nc(Cc3ccccc3F)c3ccccn23)n1` gave an intrinsic metabolic clearance (microsomal CLint) in series [1] of 124 µL/min/mg. In [2], the apical-to-basolateral permeability (Papp A→B) stood at 10 nm/s. Also, the inhibition at 3 µM against CYP1A2 came to 23%. Further, in series [3], the EC10 stood at 0.393 µM. In addition, the logD in [5] is 3.3.
On to `CS(=O)(=O)c1n[nH]c(-c2nc(Cc3ccccc3F)c3ccccn23)n1`, for which the microsomal CLint in [1] came to 14 µL/min/mg. Moreover, at CYP1A2, the inhibition at 3 µM stood at 3%. Further, the EC10 in series [3] amounted to 1.34 µM. In addition, in series [5], the log distribution coefficient (logD) was 1.2.
Compound `Fc1ccccc1Cc1nc(-c2nc(C(F)(F)C(F)(F)F)n[nH]2)n2ccccc12` returned an intrinsic clearance (microsomal CLint) in series [1] of 92 µL/min/mg. Further, the apparent permeability from apical to basolateral (Papp A→B) in series [2] amounted to 30 nm/s. On CYP1A2, this compound returned an inhibition at 3 µM of 31%. Further, the EC10 in series [3] was 1.17 µM. For the same compound, in series [5], the logD came to 4.2.
Take `Nc1nc(-c2nn(Cc3ccccc3F)c3ncccc23)nc(N)c1N1CCOCC1`: the half-inhibitory concentration (IC50) in series [12] amounted to 0.011 µM. The EC10 in series [3] worked out at 0.044 µM. For the same compound, the EC20 in series [4] is 0.011 µM. For the same compound, the logD in series [5] is 3.1.
Take `Fc1ccccc1Cc1nc(-c2nc(C(F)(F)F)n[nH]2)n2ccccc12`: in series [1], the microsomal CLint was 72 µL/min/mg. Moreover, in series [12], the IC50 came to 0.04 µM. Also, the Papp A→B in series [2] came out at 60 nm/s. This compound also showed an inhibition at 3 µM on CYP1A2 of 57%. For the same compound, the EC10 in series [3] is 0.47 µM. In addition, in [4], the EC20 stood at 0.281 µM. Moreover, the logD in [5] worked out at 3.8.
In the case of `FC(F)(F)c1n[nH]c(-c2nc(Cc3cncnc3)c3ccccn23)n1`, the microsomal CLint in [1] is less than 7 µL/min/mg; in series [13], less than 16 µL/min/mg. In [12], the IC50 was 0.06 µM. Besides, the Papp A→B in series [2] is 190 nm/s. Moreover, the half-life in series [7] is 4.1 h. This compound yielded an inhibition at 3 µM against CYP1A2 of 82%. Moreover, the Vd in series [8] is 3.7 L/kg. In addition, in series [9], the bioavailability was 61%. The compound also had an INH in series [14] of more than 10 µM. In series [10], this compound returned a clearance of 0.594 L/h/kg. Besides, in series [3], the EC10 was 0.21 µM. The EC20 in [4] came out at 0.08 µM. Moreover, the logD in series [5] amounted to 1.8.
